How the values were obtained:
Mycobacterium avium [1] = test: In vitro activity against Mycobacterium avium (ATCC49601); assay type: functional
Method in brief: (§1)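 Broth macrodilution MIC. Cultures were grown in modified Middlebrook 7H10 broth (agar and malachite green omitted) with 10% OADC and 0.05% Tween 80, shaken at 37 °C for 3 days, then diluted in 7H10 broth to 1 Klett unit/mL. Test agents were dissolved in water or DMSO and filter-sterilised, then serially diluted 2-fold in 7H10 broth at pH 5.8. Tubes were shaken at 37 °C for 7–10 days, with a drug-free control. MIC was the lowest concentration with no visible turbidity, expressed in mmol/L.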

[2] = Partition coefficient (logP); assay type: physicochemical; settings: octanol/water
[3] = tested on: Mycobacterium tuberculosis; test: In vitro activity against Mycobacterium tuberculosis (ATCC 35801); assay type: functional; method in brief: as §1
Mycobacterium avium [4] = test: In vitro activity against Mycobacterium avium (MAC-101); assay type: functional; method in brief: as §1
Mycobacterium kansasii [5] = test: In vitro activity against Mycobacterium kansasii (SWK); assay type: functional; method in brief: as §1
[6] = t1/2 (min) in equine serum; assay type: ADME, organism-based, Equus caballus; settings: horse
Method in brief: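 Ester from a 1 mg/mL stock was mixed with 5% aqueous equine serum in 0.01 M KH2PO4, pH 7.2. Aliquots were taken at 0, 5, 10, 15, 30, 60 and 120 min and quenched with an equal volume of acetonitrile, then filtered. Remaining ester was measured by isocratic reverse-phase HPLC (80% acetonitrile/20% 0.1 M sodium acetate, pH 5.0), with UV detection at 265 nm against a standard curve. Half-life is the time to 50% conversion to the acid.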

[7] = tested on: Mycobacterium tuberculosis; test: In vitro activity against Mycobacterium tuberculosis (ATCC 35828); assay type: functional; method in brief: as §1
[8] = T1/2 in equine serum; assay type: ADME, organism-based, Equus caballus; settings: horse
Method in brief: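 Ester from a 1 mg/mL stock was mixed with 5% aqueous equine serum in 0.01 M KH2PO4, pH 7.2. Remaining ester was measured by isocratic reverse-phase HPLC (80% acetonitrile/20% 0.1 M sodium acetate, pH 5.0), with UV detection at 265 nm against a standard curve. Half-life is the time to 50% conversion to the acid.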

[9] = tested on: Mycobacterium tuberculosis; test: In vitro activity against Mycobacterium tuberculosis (ATCC 27294); assay type: functional; method in brief: as §1
Mycobacterium kansasii [10] = test: in vitro activity against Mycobacterium kansasii (SWK).; assay type: functional
Method in brief: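 M. kansasii clinical isolate SWK was grown 3 days at 37 °C with shaking in modified Middlebrook 7H10 broth with 10% OADC and 0.05% Tween 80, then diluted. It was tested in serial 2-fold dilutions in 7H10 broth at pH 5.8, shaken at 37 °C for 7–10 days, with a drug-free control. MIC was the lowest concentration giving no visible turbidity, expressed in mmol/L.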

Mycobacterium avium [11] = test: In vitro activity against Mycobacterium avium (ATCC 49601).; assay type: functional; method in brief: as §1
Mycobacterium avium [12] = test: In vitro activity against Mycobacterium avium (MAC-101).; assay type: functional; method in brief: as §1

| Structure (SMILES) | Log 1/MMIC (Mycobacterium avium [1]) | logP [2] | Log 1/MMIC [3] | Log 1/MMIC (Mycobacterium avium [4]) | Log 1/MMIC (Mycobacterium kansasii [5]) | half-life [6] | Log 1/MMIC [7] | half-life [8] | Log 1/MMIC [9] | Log 1/MMIC (Mycobacterium kansasii [10]) | Log 1/MMIC (Mycobacterium avium [11]) | Log 1/MMIC (Mycobacterium avium [12]) |
| --- | --- | --- | --- | --- | --- | --- | --- | --- | --- | --- | --- | --- |
| CCCCCCOC(=O)c1cnc(F)cn1 | 0.548 | 2.96 | 1.753 | 0.548 | 1.452 | 2.8 min |  |  |  |  |  |  |
| CCCCCCCC(C)OC(=O)c1cnc(Cl)cn1 (centres undefined) |  | 4.14 | 2.756 |  |  |  | 2.153 | 30 min | 2.455 | 3.977 | 0.949 | 0.949 |
| CCCOC(=O)c1cnc(C)cn1 | 0.45 | 1.15 | 1.654 | 0.45 | 1.353 | 124 min |  |  | 1.955 |  |  |  |
| CCCCCCCOC(=O)c1cnc(C)cn1 |  | 3.35 | 2.976 |  |  |  | 2.373 | 3.2 min | 2.675 | 1.771 | 0.868 | 0.868 |
| CCC(C)OC(=O)c1cnccn1 (centres undefined) | -0.755 | 1.05 |  | -0.152 | 1.052 | 41.1 min |  |  | 1.353 |  |  |  |
| CCCCCCCCCCOC(=O)c1cnccn1 |  | 4.58 | 3.024 |  |  |  | 3.024 | 0.8 min | 2.723 | 3.723 | 1.519 | 0.917 |
| CCCCCCCCCCOC(=O)c1cnc(F)cn1 |  | 5.08 | 1.849 |  |  |  | 1.849 | 4 min | 2.15 | 2.451 | 0.946 | 0.946 |
| COC(=O)c1cnccn1 | -0.268 |  | 0.936 | -0.268 | 0.334 | 470 min |  |  | 1.237 |  |  |  |
| COC(=O)c1cnc(I)cn1 |  | 0.91 | 1.218 |  |  |  | 1.218 | 200 min | 1.218 | 1.519 | 0.013 | 0.013 |
| CC(C)COC(=O)c1cnc(Cl)cn1 |  | 1.97 | 2.934 |  |  |  | 2.031 | 11.8 min | 2.031 | 2.33 | 0.526 | 0.526 |
| CCCCCCCCC(C)OC(=O)c1cnc(Cl)cn1 (centres undefined) |  | 4.75 | 2.776 |  |  |  | 3.998 | 23.7 min | 3.697 | 3.378 | 0.97 | 0.97 |
| CCCCCCCCCC(C)(C)OC(=O)c1cnc(Cl)cn1 |  | 6.01 | 2.514 |  |  |  | 1.31 | 902 min | 1.611 | 2.815 | 0.106 | 0.106 |
| O=C(OCc1ccccc1)c1cnccn1 | 0.525 | 1.49 |  | 0.525 | 2.331 | 4.3 min | 2.03 |  |  |  |  |  |
| CCCCCCCCCOC(=O)c1cnc(Cl)cn1 |  | 4.98 | 2.455 |  |  |  | 3.977 | 2.3 min | 3.977 | 3.358 | 1.25 | 0.949 |
| COC(=O)c1cnc(F)cn1 | 0.387 | 0.27 |  | 0.387 | 1.29 | 222 min |  |  | 1.591 |  |  |  |
| CCCCCC(CC)OC(=O)c1cnc(Cl)cn1 (centres undefined) |  | 4.24 | 3.035 |  |  |  | 3.035 | 7 min | 2.734 | 3.955 | 0.927 | 0.626 |
| CC(C)COC(=O)c1cnccn1 | -0.152 | 1.07 | 1.654 | -0.152 | 1.052 | 207 min | 1.654 |  | 1.955 |  |  |  |
| CCCCCCCCCC(C)OC(=O)c1cnc(Cl)cn1 (centres undefined) |  | 5.25 | 3.398 |  |  |  | 2.495 | 29.6 min | 3.087 | 3.097 | 1.291 | 1.291 |
| CC(C)(C)OC(=O)c1cnc(Cl)cn1 |  | 1.7 | 2.031 |  |  |  | 1.73 | 1200 min | 1.73 | 2.633 | 2.33 | 0.225 |
| COC(=O)c1cnc(OC)cn1 | -0.183 | 0.74 |  | -0.183 | 0.42 | 300 min |  |  |  |  |  |  |
| CCCCCCOC(=O)c1cnc(Cl)cn1 |  | 3.36 | 3.288 |  |  |  | 2.686 | 2.2 min | 3.288 | 4.21 | 1.181 | 0.88 |

From ChEMBL document CHEMBL1129793, “Quantitative structure-activity relationships for the in vitro antimycobacterial activity of pyrazinoic acid esters” (J Med Chem, 1996)
